# Screening data deposited in PubChem by several laboratories.
# Only some compounds are listed: those with a hit (about 2.8% of all), similar ones and a draw of the others.
# Arbovirus inh: antivirals against arbovirus infection, primary screen, cell-based, full library, 10K replicate subset | arbovirus infection cell-based antiviral screen | inhibition, % at 10 µM | 200,000 tested, 0.37% active; in the data active = inhibition above about 30%
# Calb biofilm kill: clotrimazole potentiators killing C. albicans biofilm, primary screen, 4-compound mixtures; AID 1242, 2008; inhibition, % at 7.6 µM; C. albicans biofilm persisters + clotrimazole, fluorescence viability; primary screen in compound mixtures of four per well; 120,000 tested, 0.02% active;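 active = inhibition above 30.3% in the primary screen of four-compound pools, then above 30% when the compound was retested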;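 note: compounds exposed to preformed 24 h biofilms for 48 h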
#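 Probe or stimulus – Clotrimazole 50 µg/mL co-treatment · System – C. albicans biofilms · Schedule – 24 h biofilm formation, then 48 h compound exposure, 37 °C · Evaluation – percent inhibition of biofilm viability · Technique – 2-h Alamar Blue fluorescence, 535/590 nm excitation/emission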
# Mcl1-Noxa inh: Mcl-1/Noxa binding inhibitors, primary screen, biochemical, TR-FRET, 1536-well | inhibition, % at 21.7 µM | TR-FRET Mcl-1/Noxa peptide binding, 2 h | 220,000 tested, 1.5% active | Induced myeloid leukemia cell differentiation protein Mcl-1 (Homo sapiens), Q07820;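 active = compounds that cut the protein-peptide binding signal by more than 50% relative to plate controls in a single-dose test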;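 note: His-tagged Mcl-1 with rhodamine Noxa BH3 peptide and terbium anti-His antibody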
# Target sequence (Q07820 whole entry, looked up): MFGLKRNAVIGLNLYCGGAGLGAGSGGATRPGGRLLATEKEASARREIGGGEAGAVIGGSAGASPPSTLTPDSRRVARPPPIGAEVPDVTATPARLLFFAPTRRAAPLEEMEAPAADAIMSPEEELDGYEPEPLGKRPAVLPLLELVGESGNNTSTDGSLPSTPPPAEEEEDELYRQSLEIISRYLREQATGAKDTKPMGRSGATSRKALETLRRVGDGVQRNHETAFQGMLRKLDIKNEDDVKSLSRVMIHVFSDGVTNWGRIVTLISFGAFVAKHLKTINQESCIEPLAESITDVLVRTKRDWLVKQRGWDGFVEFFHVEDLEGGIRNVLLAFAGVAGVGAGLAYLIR
# Mcl-1 Bim block: inhibitors of Bim peptide binding to Mcl-1, primary screen, biochemical, bead-based flow cytometry, multiplex | Induced myeloid leukemia cell differentiation protein Mcl-1 (Homo sapiens), Q07820 | Bim peptide-Mcl-1 binding | inhibition, % at 10 µM | 190,000 tested, 0.1% active; in the data active = inhibition above about 40%
# m-calpain inh: inhibitors of pig calpain II, primary screen, biochemical, fluorogenic peptide substrate, 1536-well; inhibition, % at 16 µM; purified calpain II, 30 min; 220,000 tested, 0.37% active;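 active = inhibition above about 50%, limit read from the data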
# Mcl1 Bid PPI: Mcl-1/Bid binding inhibitors, primary screen, biochemical, TR-FRET, 1536-well | inhibition, % at 21.7 µM | 220,000 tested, 0.97% active | TR-FRET Mcl-1/Bid-Dy647 peptide binding;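 active = compounds that cut the binding signal by more than half at the single screening dose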;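 note: His-tagged Mcl-1 with europium anti-His antibody binding Bid BH3 peptide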
# Hits are given with their value; i = inactive; nt = no result shown; ! = a repeat was not active.
SMILES,Arbovirus inh,Calb biofilm kill,Mcl1-Noxa inh,Mcl-1 Bim block,m-calpain inh,Mcl1 Bid PPI
COc1ccc2[nH]c(C)c(CCN3CCC(=O)C(C)C3C)c2c1 (configuration not stated),i,nt,i,i,60,i
COc1ccc(C)cc1NC(=O)c1c(C)nn(Cc2ccccc2)c1Cl,i,i,i,i,i,i
CC1(C)OC(c2ccccc2)=C/C(=C/C=C2C(=O)NC(=S)NC2=O)O1,i,i,i,i,i,i
Cc1nc(SCc2c(Cl)cccc2Cl)nc(OC(=O)N(C)C)c1C,nt,i,i,nt,i,i
O=C(COC(=O)Cc1ccccc1)Nc1cccnc1Cl,i,i,i,i,i,i
COc1ccccc1N1CCN(Cc2ccc(F)cc2)CC1,i,i,i,i,i,i
CCCCC(=O)N/N=C/c1c(O)n(-c2cccc3ccccc23)c(=O)[nH]c1=O,nt,i,i,nt,i,i
CC(C)Oc1cc(-n2c(=S)[nH]c3ccccc3c2=O)c(Cl)cc1Cl,i,nt,i,i,63,i
CN[C@H]1C[C@H]2O[C@@](C)([C@H]1OC)n1c3ccccc3c3c4c(c5c6ccccc6n2c5c31)C(=O)NC4,i,i,62,i,i,i
O=C1NC(=O)C(=Cc2ccc(-c3cc(Cl)ccc3[N+](=O)[O-])o2)C(=O)N1,i,i,87,i,i,i
CN1/C(=C\C=C2C(=O)NC(=S)NC2=O)C(C)(C)c2ccccc21,i,i,i,i,i,82
COc1ccc2c(c1)NP(=S)(Oc1ccccc1)N2 (configuration not stated),nt,i,52,nt,i,i
O=C(Cc1ccccc1)OCCNC(=O)c1cccnc1,i,nt,i,92,i,i
CCOC(=O)c1c(/N=C/C2C(=O)NC(=S)NC2=O)sc2c1CCC2,i,i,i,i,i,i
N/C(=N\N=C/c1ccc(-c2ccc(O)c(C(=O)O)c2)o1)N[N+](=O)[O-],i,nt,87,i,i,i
O=C1NC(=S)N(c2ccccc2F)C(=O)/C1=C\c1cccs1,i,i,86,i,i,i
CCCCCc1nc2ccccc2c(=O)n1-c1ccccc1[N+](=O)[O-],i,i,i,i,i,i
O=C(c1c[nH]c2ccc(S(=O)(=O)N3CCC4(CC3)OCCO4)cc2c1=O)N1CCC2(CC1)OCCO2,i,i,i,i,i,i
CN1C(=O)C(=Cc2sc(=O)n(-c3ccccc3)c2N2CCCCC2)C(=O)N(C)C1=O,nt,i,i,nt,i,97
Cc1ccc(N2C(=O)NC(=O)/C(=C/c3ccoc3)C2=O)cc1,nt,i,77,nt,i,i
CCOc1ccccc1N1C(=O)NC(=O)/C(=C/c2ccc3c4c(cccc24)CC3)C1=O,i,nt,i,i,i,i
CCOP(=O)(OCC)c1cc(C)c(O)c(C(C)(C)C)c1,nt,i,i,nt,i,i
O=C(NCCN1CCCCC1)c1ccc(Cl)nc1Cl,i,i,i,i,i,i
CN1CCN(c2cc(N3CCCC3)c([N+](=O)[O-])cc2F)CC1,i,nt,i,i,i,i
CC[N+](C)(CC)CCCCOc1ccc2c(c1)C(=O)c1cc(OCCCC[N+](C)(CC)CC)ccc1-2,nt,i,i,nt,i,i
SMILES,Arbovirus inh,Calb biofilm kill,Mcl1-Noxa inh,Mcl-1 Bim block,m-calpain inh,Mcl1 Bid PPI
Cc1ccc(N2C(=O)NC(=O)/C(=C\c3cnc(-c4ccccc4)nc3)C2=O)cc1,i,i,75,i,i,i
Cc1cc2c(C(C)C)c(O)c(O)c(C=O)c2c(O)c1-c1c(C)cc2c(C(C)C)c(O)c(O)c(C=O)c2c1O,i,i,118,i,55!,100
Cc1ccc(NP(=O)(c2ccccc2)c2nc3ccccc3s2)cc1 (configuration not stated),i,i,i,i,i,i
CC(=NCCC(c1ccccc1)c1ccccc1)c1c(O)n(C)c(=O)n(C)c1=O,i,i,i,i,i,i
CCOC(=O)c1c(/N=C/C2C(=O)NC(=S)NC2=O)sc(C)c1C,i,i,i,i,i,67
COc1cccc(N2C(=O)NC(=O)/C(=C/c3ccc4c5c(cccc35)CC4)C2=O)c1,i,i,52,i,i,i
COC(=O)C1=Nc2ccccc2/C1=C\c1c(O)n(-c2cc(OC)ccc2OC)c(=O)[nH]c1=O,i,i,65,i,i,i
O=S(=O)(F)c1ccc2nc(-c3cccc(Sc4ccccc4)c3)cc(Cl)c2c1,nt,i,i,nt,i,i
Cc1cccc(-n2c(O)c(/C=C/C=Nc3ccccc3)c(=O)[nH]c2=O)c1,i,i,i,i,i,i
O=C(C(=O)N1CCOCC1)c1cn(Cc2ccccc2)c2ccccc12,i,i,i,i,i,i
Fc1c(F)c(F)c(N2CCNCC2)c(F)c1F,i,i,i,i,i,i
O=P(C(=Nc1ccc(Cl)cc1)N1CCOCC1)(N1CCOCC1)N1CCOCC1,i,i,i,i,i,i
CCCCCc1nc2c(c(=O)c3ccccc3n2C)c(=O)n1C1CCCCCC1,i,i,i,i,i,54
COCCNP(=O)(c1ccccc1)c1nc2ccccc2s1 (configuration not stated),i,nt,i,i,i,58
O=C(COc1ccccc1)N1CCN(Cc2c[nH]c3ccccc23)CC1,i,nt,i,i,i,68
CN1CCc2nc3sc(C#N)c(N)c3c(-c3cccs3)c2C1,32,nt,i,i,i,i
CN1C(=O)CN=C(c2ccc(Cl)cc2)c2cc(Cl)ccc21,i,i,i,i,i,97
Cc1ccc(N2C(=O)NC(=O)/C(=C/c3cnn(-c4ccc(C)cc4)c3)C2=O)cc1,i,i,i,i,i,i
Cn1c(O)c(/C=C/C=Nc2ccccc2)c(=O)n(C)c1=S,i,i,70,i,i,56
C=CCn1c(O)c(C(C)=NCC2CCCO2)c(=O)[nH]c1=O (configuration not stated),nt,i,i,nt,i,78
COc1ccc(CN2CCN(c3ccccc3F)CC2)cc1O,i,nt,i,i,i,81
Cc1ccccc1-n1c(O)c(/C=C2/C(c3ccccc3)=Nc3ccccc32)c(=O)[nH]c1=O,i,i,i,i,i,i
Cc1cccc(OCC(=O)N2CCN(Cc3ccncc3)CC2)c1,i,nt,i,i,i,60
COc1ccc(/C=N/N=C(/N)N[N+](=O)[O-])c(OC)c1,i,nt,i,i,i,i
CCNC(=S)NCCC1=c2ccccc2=N/C1=C\c1c(O)n(C)c(=O)n(C)c1=O,nt,i,i,nt,i,i
[N-]=[N+]=NC1C[C@H](n2ccc(=O)[nH]c2=O)O[C@@H]1CO (some centres not stated),i,i,i,i,i,i
CCOc1ccc(N2C(=O)/C(=C\c3cccs3)C(=O)NC2=S)cc1,i,i,67,i,i,i
